The target in test [1] is GABA-A receptor; anion channel. Put plainly: Concentration that inhibits specific [3H]flunitrazepam binding to benzodiazepine receptor in bovine brain. The essentials: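 Bovine cortex (frozen, -20 °C) homogenized in 50 mM Tris-HCl pH 7.4, spun 48000g 10 min, pellet resuspended; incubated 45 min with 0.2 nM [3H]flunitrazepam (final) and displacers. Rapid filtration over GF-B filters, three ice-cold washes, scintillation counting. Nonspecific binding with 10 µM diazepam. IC50 by log probit analysis, four to six concentrations, each in triplicate.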

Test [2] deals with GABA-A receptor; anion channel (Mus musculus) (UniProt Q8BHJ7+P26048+Q8QZW7+P50571+Q9R0Y8+P22723+A2AMW3+P62812+Q9JLF1+P26049+P22933+Q9D6F4+P63080+P27681+P16305). Put plainly: In vivo inhibition of specific [3H]flunitrazepam binding in mouse brain 10 minute after iv administration of 15 uM/Kg. It is filed as organism-based. The essentials:
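Mouse brain ex vivo: specific [3H]flunitrazepam binding measured 10 min after iv dosing at 15 µmol/kg; reported as percent inhibition of specific binding, mean ± SEM of four determinations.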

SMILES strings stand for the structures.

Broadly, the IC50 is the concentration at which inhibition is half-maximal. Usually inhibition stands for the percentage by which the read-out fell short of the control. A low value points to little suppression.

`O=C(O)C1Cc2c([nH]c3ccccc23)CN1` (stereo unspecified): the IC50 in test [1] was 22 µM.

In the case of `O=C(OCc1cccnc1)c1cc2c3ccccc3nc-2c[nH]1`, the IC50 in test [1] is 0.034 µM. The compound further yielded an inhibition in test [2] of 49.4%.

In test [1], `CCCCOC(=O)c1cc2c(cn1)[nH]c1ccccc12` came in with a half-maximal inhibitory concentration (IC50) of 0.029 µM. The inhibition in test [2] stood at 54.9%.

As for `CCCCOC(=O)C1Cc2c([nH]c3ccccc23)CN1` (stereo unspecified), in test [1], the IC50 worked out at 4.8 µM.

Take `O=C(O)c1cc2c3ccccc3nc-2c[nH]1`: the IC50 in test [1] was 7.2 µM.

In turn, `COCCOC(=O)c1cc2c3ccccc3nc-2c[nH]1` gave an IC50 in test [1] of 0.145 µM. This compound also registered an inhibition in test [2] of 34.6%.

`COC(=O)C1Cc2c([nH]c3ccccc23)CN1` (stereo unspecified) registered an IC50 in test [1] of 0.25 µM. Also, the inhibition in test [2] worked out at 6.1%.

The compound `O=C(OCc1ccccc1)c1cc2c3ccccc3nc-2c[nH]1` registered an IC50 in test [1] of 0.021 µM. In test [2], this compound had an inhibition of 38.4%.

In turn, `CCCOC(=O)c1cc2c(cn1)[nH]c1ccccc12` displayed an IC50 in test [1] of 0.0046 µM. Also, the inhibition in test [2] stood at 62.7%.

In test [1], `O=C(OCc1ccccc1)C1Cc2c([nH]c3ccccc23)CN1` (stereo unspecified) yielded an IC50 of 2.7 µM.

In turn, `[2H]C([2H])([2H])OC(=O)c1cc2c(cn1)[nH]c1ccccc12` returned an IC50 in test [1] of 0.0053 µM.

With `O=C(OCCCl)c1cc2c3ccccc3nc-2c[nH]1`, the IC50 in test [1] came to 0.022 µM. In test [2], this compound registered an inhibition of 89%.

In turn, `CCOC(=O)c1cc2c(cn1)[nH]c1ccccc12` had a half-inhibitory concentration (IC50) in test [1] of 0.0014 µM. This compound gave an inhibition in test [2] of 61.7%.

On to `COC(=O)c1cc2c(cn1)[nH]c1ccccc12` [BETA-CCM], for which, in test [1], the IC50 turned out to be 0.0025 µM. In test [2], this compound had an inhibition of 51.2%.

Take `O=C(OCCF)c1cc2c3ccccc3nc-2c[nH]1`: in test [1], the IC50 was 0.027 µM. In test [2], this compound displayed an inhibition of 55.3%.

On to `CCCOC(=O)C1Cc2c([nH]c3ccccc23)CN1` (stereo unspecified), for which the IC50 in test [1] is 4.4 µM.

Take `CCOC(=O)C1Cc2c([nH]c3ccccc23)CN1` (stereo unspecified): the IC50 in test [1] is 6 µM.

On to `CN(C)CCOC(=O)c1cc2c3ccccc3nc-2c[nH]1`, for which the IC50 in test [1] was determined as 0.33 µM. This compound also showed an inhibition in test [2] of 13.4%.

`N#CCCOC(=O)c1cc2c3ccccc3nc-2c[nH]1`: the IC50 in test [1] was found to be 0.027 µM. In addition, the inhibition in test [2] amounted to 44.4%.

For the origin of these results see ChEMBL document CHEMBL1122458, “beta-Carbolines as benzodiazepine receptor ligands. 1. Synthesis and benzodiazepine receptor interaction of esters of beta-carboline-3-carboxylic acid” (J Med Chem, 1983).
